Blank lines part the entries; values can stand above or below the molecule they belong to.
What was measured:
[1] = Antiproliferative activity against human RKOAS451 cells after 10 days; type: functional, cell-based; settings: RKOAS451, 240 h
Procedure, shortened: (§1)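 Broad cancer cell line panel (Eurofins Oncopanel, about 240 lines; mycoplasma negative, STR verified) grown in 2D culture and exposed to compound in a 10-day proliferation assay. The top concentration was 10 μM for the SMYD2 inhibitor series and 25 μM for the SMYD3 inhibitor. The proliferative IC50 is taken from concentration-response data, each value the mean of three biological replicates.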

BXPC-3 = test: Antiproliferative activity against human BXPC-3 cells after 10 days; type: functional, cell-based; settings: BXPC-3, 240 h
Procedure, shortened: (§2)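 Tested as part of a 240-line cancer cell panel (Eurofins Oncopanel); all lines were mycoplasma-negative and STR-verified. Cells were exposed to a compound concentration series in 2D culture for 10 days. The highest concentration was 10 μM or 25 μM, depending on the inhibitor. Antiproliferative IC50 was derived from the mean of three biological replicates.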

RKO = test: Antiproliferative activity against human RKO cells after 10 days; type: functional, cell-based; settings: 240 h; procedure, shortened: as §1
MES-SA = test: Antiproliferative activity against human MES-SA cells after 10 days; type: functional, cell-based; settings: 240 h; procedure, shortened: as §1
MDA-MB-231 = test: Antiproliferative activity against human MDA-MB-231 cells after 10 days; type: functional, cell-based; settings: MDA-MB-231, 240 h; procedure, shortened: as §1
NCI-H295R = test: Antiproliferative activity against human NCI-H295R cells after 10 days; type: functional, cell-based; settings: 240 h; procedure, shortened: as §1
CCF-STTG1 = test: Antiproliferative activity against human CCF-STTG1 cells after 10 days; type: functional, cell-based; settings: CCF-STTG1, 240 h
Procedure, shortened: (§3)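 Cell lines run in the Eurofins Oncopanel broad cancer panel, all mycoplasma-negative and STR-verified. Cells were exposed to a compound concentration series in a 10-day proliferation assay, and an anti-proliferative IC50 was derived. Values are the mean of three biological replicates.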

MOLT-3 = test: Antiproliferative activity against human MOLT-3 cells after 10 days; type: functional, cell-based; settings: MOLT-3, 240 h; procedure, shortened: as §1
TCC-SUP = test: Antiproliferative activity against human TCC-SUP cells after 10 days; type: functional, cell-based; settings: 240 h
SW900 = test: Antiproliferative activity against human SW900 cells after 10 days; type: functional, cell-based; settings: SW900, 240 h
[2] = Antiproliferative activity against human A7 cells after 10 days; type: functional, cell-based; settings: A7, 240 h; procedure, shortened: as §2
CAPAN-1 = test: Antiproliferative activity against human CAPAN-1 cells after 10 days; type: functional, cell-based; settings: CAPAN-1, 240 h; procedure, shortened: as §2
DOHH-2 = test: Antiproliferative activity against human DOHH-2 cells after 10 days; type: functional, cell-based; settings: DOHH-2, 240 h
Procedure, shortened: (§4)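 10-day 2D proliferation screen of a broad cancer cell panel (about 240 lines, Eurofins Oncopanel). All lines were mycoplasma negative and STR verified. Compounds were dosed up to a top concentration of 10 μM or 25 μM, depending on the inhibitor. Anti-proliferative IC50 values are the average of three biological replicates.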

Capan-2 = test: Antiproliferative activity against human Capan2 cells after 10 days; type: functional, cell-based; settings: Capan-2, 240 h; procedure, shortened: as §4
[3] = Antiproliferative activity against human HLF cells after 10 days; type: functional, cell-based; settings: 240 h; procedure, shortened: as §4
SH-4 = test: Antiproliferative activity against human SH-4 cells after 10 days; type: functional, cell-based; settings: SH-4, 240 h
COR-L23 = test: Antiproliferative activity against human COR-L23 cells after 10 days; type: functional, cell-based; settings: COR-L23, 240 h; procedure, shortened: as §4
COLO 205 = test: Antiproliferative activity against human COLO 205 cells after 10 days; type: functional, cell-based; settings: COLO 205, 240 h; procedure, shortened: as §2
U-87 MG = test: Antiproliferative activity against human U-87MG cells after 10 days; type: functional, cell-based, U-87MG ATCC; settings: 240 h
DLD-1 = test: Antiproliferative activity against human DLD-1 cells after 10 days; type: functional, cell-based; settings: DLD-1, 240 h; procedure, shortened: as §4
NCI-H441 = test: Antiproliferative activity against human NCI-H441 cells after 10 days; type: functional, cell-based; settings: NCI-H441, 240 h; procedure, shortened: as §1
CAKI-1 = test: Antiproliferative activity against human CAKI-1 cells after 10 days; type: functional, cell-based; settings: CAKI-1, 240 h; procedure, shortened: as §2
[4] = Antiproliferative activity against human CML-T1 cells after 10 days; type: functional, cell-based; settings: CML-T1, 240 h; procedure, shortened: as §2
LS174T = test: Antiproliferative activity against human LS174T cells after 10 days; type: functional, cell-based; settings: 240 h; procedure, shortened: as §1
MV4-11 = test: Antiproliferative activity against human MV4-11 cells after 10 days; type: functional, cell-based; settings: MV4-11, 240 h; procedure, shortened: as §1
[5] = Antiproliferative activity against human SK-N-BE(2)-C cells after 10 days; type: functional, cell-based; settings: 240 h
HCT-15 = test: Antiproliferative activity against human HCT-15 cells after 10 days; type: functional, cell-based; settings: HCT-15, 240 h; procedure, shortened: as §3
PANC-1 = test: Antiproliferative activity against human PANC-1 cells after 10 days; type: functional, cell-based; settings: PANC-1, 240 h; procedure, shortened: as §1
LS-1034 = test: Antiproliferative activity against human LS1034 cells after 10 days; type: functional, cell-based; settings: LS-1034, 240 h; procedure, shortened: as §1
Y79 = test: Antiproliferative activity against human Y79 cells after 10 days; type: functional, cell-based; settings: Y79, 240 h
Daoy = test: Antiproliferative activity against human Daoy cells after 10 days; type: functional, cell-based; settings: 240 h; procedure, shortened: as §4
CAKI-2 = test: Antiproliferative activity against human CAKI-2 cells after 10 days; type: functional, cell-based; settings: CAKI-2, 240 h; procedure, shortened: as §2
HuCCT-1 = test: Antiproliferative activity against human HuCCT-1 cells after 10 days; type: functional, cell-based; settings: HuCCT-1, 240 h; procedure, shortened: as §4
[6] = test system: KATO III stomach cancer cell line; test: Antiproliferative activity against human KATO III cells after 10 days; type: functional, cell-based; settings: 240 h; procedure, shortened: as §1
OE33 = test: Antiproliferative activity against human OE33 cells after 10 days; type: functional, cell-based; settings: OE33, 240 h; procedure, shortened: as §1
KLE = test: Antiproliferative activity against human KLE cells after 10 days; type: functional, cell-based; settings: 240 h; procedure, shortened: as §1
SW684 = test: Antiproliferative activity against human SW684 cells after 10 days; type: functional, cell-based; settings: SW684, 240 h
ARH-77 = test: Antiproliferative activity against human ARH-77 cells after 10 days; type: functional, cell-based; settings: ARH-77, 240 h; procedure, shortened: as §2
A204 = test: Antiproliferative activity against human A204 cells after 10 days; type: functional, cell-based; settings: A204, 240 h; procedure, shortened: as §2
SW1353 = test: Antiproliferative activity against human SW1353 cells after 10 days; type: functional, cell-based; settings: SW1353, 240 h
U2OS = test: Antiproliferative activity against human U2OS cells after 10 days; type: functional, cell-based; settings: 240 h
T-24 = test: Antiproliferative activity against human T24 cells after 10 days; type: functional, cell-based; settings: T-24, 240 h
HT-3 = test: Antiproliferative activity against human HT-3 cells after 10 days; type: functional, cell-based; settings: HT-3, 240 h; procedure, shortened: as §4
SCaBER = test: Antiproliferative activity against human SCaBER cells after 10 days; type: functional, cell-based; settings: 240 h
SK-N-FI = test: Antiproliferative activity against human SK-N-FI cells after 10 days; type: functional, cell-based; settings: 240 h
J-RT3-T3-5 = test: Antiproliferative activity against human J-RT3-T3-5 cells after 10 days; type: functional, cell-based; settings: J-RT3-T3-5, 240 h; procedure, shortened: as §1
A101D = test: Antiproliferative activity against human A101D cells after 10 days; type: functional, cell-based; settings: 240 h; procedure, shortened: as §2
SK-MEL-1 = test: Antiproliferative activity against human SK-MEL-1 cells after 10 days; type: functional, cell-based; settings: SK-MEL-1, 240 h
SW948 = test: Antiproliferative activity against human SW948 cells after 10 days; type: functional, cell-based; settings: SW948, 240 h
BT-20 = test: Antiproliferative activity against human BT-20 cells after 10 days; type: functional, cell-based; settings: BT-20, 240 h; procedure, shortened: as §2

- IC50 (BXPC-3): 2.87 µM
- IC50 (MDA-MB-231): 1.07 µM
- IC50 (NCI-H295R): 4.84 µM
- IC50 (MOLT-3): 1.36 µM
- IC50 (SW900): 3.22 µM
- IC50 (COLO 205): 0.944 µM
- IC50 (U-87 MG): 2.85 µM
- IC50 (DLD-1): 3.4 µM
- IC50 (NCI-H441): 5.63 µM
- IC50 (MV4-11): 1.01 µM
- IC50 (HCT-15): 1.7 µM
- IC50 (PANC-1): 2.87 µM
- IC50 [6]: 1.39 µM
- IC50 (SW684): 5.75 µM
- IC50 (SW1353): 2.98 µM
- IC50 (U2OS): 1.68 µM
- IC50 (SK-N-FI): 6.03 µM
- IC50 (SK-MEL-1): 1.9 µM
- IC50 (SW948): 3.91 µM
- IC50 (BT-20): 3.35 µM
SMILES: Cc1cn(CCN2CCN(c3ccccc3-c3cc(C#N)cc(C(=O)NCCCN4CCCC4)c3)CC2)c2ccccc12
- IC50 [1]: 1.11 µM
- IC50 (RKO): 1.04 µM
- IC50 (MES-SA): 2.3 µM
- IC50 (CCF-STTG1): 5.82 µM
- IC50 (TCC-SUP): 2.26 µM
- IC50 [2]: 2.54 µM
- IC50 (CAPAN-1): 5.09 µM
- IC50 (DOHH-2): 0.263 µM
- IC50 (Capan-2): 1.57 µM
- IC50 [3]: 2.44 µM
- IC50 (SH-4): 1.15 µM
- IC50 (COR-L23): 2.21 µM
- IC50 (CAKI-1): 2.79 µM
- IC50 [4]: 1.1 µM
- IC50 (LS174T): 1.47 µM
- IC50 [5]: 3.31 µM
- IC50 (LS-1034): 2.9 µM
- IC50 (Y79): 3.53 µM
- IC50 (Daoy): 3.67 µM
- IC50 (CAKI-2): 1.22 µM
- IC50 (HuCCT-1): 1.24 µM
- IC50 (OE33): 2 µM
- IC50 (KLE): 3.21 µM
- IC50 (ARH-77): 0.78 µM
- IC50 (A204): 1.35 µM
- IC50 (T-24): 2.94 µM
- IC50 (HT-3): 3.27 µM
- IC50 (SCaBER): 1.5 µM
- IC50 (J-RT3-T3-5): 1.18 µM
- IC50 (A101D): 1.23 µM

- IC50 (BXPC-3): > 10 µM
- IC50 (MDA-MB-231): > 10 µM
- IC50 (NCI-H295R): > 10 µM
- IC50 (MOLT-3): > 10 µM
- IC50 (SW900): > 10 µM
- IC50 (COLO 205): > 10 µM
- IC50 (U-87 MG): > 10 µM
- IC50 (DLD-1): > 10 µM
- IC50 (NCI-H441): > 10 µM
- IC50 (MV4-11): > 10 µM
- IC50 (HCT-15): > 10 µM
- IC50 (PANC-1): > 10 µM
- IC50 [6]: > 10 µM
- IC50 (SW684): > 10 µM
- IC50 (SW1353): > 10 µM
- IC50 (U2OS): > 10 µM
- IC50 (SK-N-FI): > 10 µM
- IC50 (SK-MEL-1): > 10 µM
- IC50 (SW948): > 10 µM
- IC50 (BT-20): > 10 µM
SMILES: O=C(NC1CN(Cc2cnn(Cc3ccccc3)c2)C1)c1cn(C2CC2)nn1
- IC50 [1]: > 10 µM
- IC50 (RKO): > 10 µM
- IC50 (MES-SA): > 10 µM
- IC50 (CCF-STTG1): > 10 µM
- IC50 (TCC-SUP): > 10 µM
- IC50 [2]: > 10 µM
- IC50 (CAPAN-1): > 10 µM
- IC50 (DOHH-2): > 10 µM
- IC50 (Capan-2): > 10 µM
- IC50 [3]: > 10 µM
- IC50 (SH-4): > 10 µM
- IC50 (COR-L23): > 10 µM
- IC50 (CAKI-1): > 10 µM
- IC50 [4]: > 10 µM
- IC50 (LS174T): > 10 µM
- IC50 [5]: > 10 µM
- IC50 (LS-1034): > 10 µM
- IC50 (Y79): > 10 µM
- IC50 (Daoy): > 10 µM
- IC50 (CAKI-2): > 10 µM
- IC50 (HuCCT-1): > 10 µM
- IC50 (OE33): > 10 µM
- IC50 (KLE): > 10 µM
- IC50 (ARH-77): > 10 µM
- IC50 (A204): > 10 µM
- IC50 (T-24): > 10 µM
- IC50 (HT-3): > 10 µM
- IC50 (SCaBER): > 10 µM
- IC50 (J-RT3-T3-5): 0.003 µM
- IC50 (A101D): > 10 µM
